Experimental data as given in ChEMBL document CHEMBL1130328, “Synthesis and pharmacological activity of deltorphin and dermorphin-related glycopeptides” (J Med Chem, 1997).
pIC50, pKi: −log10 of the molar value.

How the values were obtained:
Mu-type opioid receptor = Mu-type opioid receptor (Rattus norvegicus, UniProt P33535); assay: Opioid receptor mu 1 binding affinity by displacement of radioligand [3H][DAla,MePhe,Gly-ol]enkephalin (DAGO) from rat brain membrane synaptosomes; type: subcellular
How it was run: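 Rat brain (male Sprague–Dawley) P2 synaptosomes, preincubated to remove endogenous opioids and washed. Incubated 120 min at 22 °C, 1.6 mg protein, in duplicate, with 0.62 nM [3H]DPDPE (δ) or 0.68 nM [3H]DAGO (μ). Nonspecific binding with 1–2 μM unlabelled ligand. Filtration, scintillation counting. Five to seven concentrations. Ki from IC50 by Cheng–Prusoff, mean ± SE, n = 3–9.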

Cavia porcellus = species on record: Cavia porcellus; assay: Bioactivity in vitro in guinea pig ileum (GPI) isolated organ preparation; type: functional
How it was run: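 Guinea pig ileum segment (2–3 cm) in 20 mL bath with 70 μM hexamethonium and 0.125 μM mepyramine, 95% O2/5% CO2, 36 °C. Transmural stimulation 0.5 ms pulses at 0.1 Hz, 1.5× maximal-twitch voltage. 1 g load, 45 min equilibration, isotonic recording. Dose–response curves run against a reference agonist. Means of six experiments.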

[1] = biological target: Delta-type opioid receptor (Rattus norvegicus, UniProt P33533); assay: Opioid receptor delta 1 binding affinity by displacement of radioligand [3H][D-Pen]-enkephalin (DPDPE) from rat brain membrane synaptosomes; type: subcellular
Oryctolagus cuniculus = species on record: Oryctolagus cuniculus; assay: Bioactivity in vitro in rabbit jejunum (RJ) isolated organ preparation; type: functional
How it was run: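 Rabbit jejunum on isotonic transducer under 1 g load, equilibrated 45 min while recording spontaneous activity without washing. Dose–response curves run against a reference agonist. At least four jejunum preparations, each from a different rabbit. Means of six experiments.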

Chain of Delta-type opioid receptor (P33533 whole entry): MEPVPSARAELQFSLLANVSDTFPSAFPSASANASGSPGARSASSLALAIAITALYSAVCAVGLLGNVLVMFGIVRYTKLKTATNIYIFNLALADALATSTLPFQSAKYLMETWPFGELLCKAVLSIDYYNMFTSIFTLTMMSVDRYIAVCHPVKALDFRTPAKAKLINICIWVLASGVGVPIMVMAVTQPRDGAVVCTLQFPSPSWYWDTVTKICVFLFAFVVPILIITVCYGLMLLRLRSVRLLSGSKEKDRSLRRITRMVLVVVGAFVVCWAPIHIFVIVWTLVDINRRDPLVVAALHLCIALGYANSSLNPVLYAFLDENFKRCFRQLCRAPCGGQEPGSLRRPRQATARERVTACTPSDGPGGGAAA
Chain of Mu-type opioid receptor (P33535 whole entry): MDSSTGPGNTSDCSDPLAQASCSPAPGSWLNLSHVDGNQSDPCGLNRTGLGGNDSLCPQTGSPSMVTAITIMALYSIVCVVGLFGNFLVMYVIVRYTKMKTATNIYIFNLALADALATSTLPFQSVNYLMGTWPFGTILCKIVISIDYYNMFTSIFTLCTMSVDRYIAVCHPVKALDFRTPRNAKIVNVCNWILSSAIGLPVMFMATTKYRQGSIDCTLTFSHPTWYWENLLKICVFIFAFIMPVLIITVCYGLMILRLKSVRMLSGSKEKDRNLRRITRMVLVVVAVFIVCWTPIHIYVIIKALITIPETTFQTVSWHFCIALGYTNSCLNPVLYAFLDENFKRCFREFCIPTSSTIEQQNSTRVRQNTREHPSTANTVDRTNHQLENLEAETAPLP

Row | SMILES | pKi (Mu-type opioid receptor) | pIC50 (Cavia porcellus) | pKi [1] | pIC50 (Oryctolagus cuniculus)
1 | CC(=O)OC[C@@H]1O[C@H](O[C@H](C)[C@H](NC(=O)[C@@H]2CCCN2C(=O)[C@H](Cc2ccc(O)cc2)NC(=O)CNC(=O)[C@H](Cc2ccccc2)NC(=O)[C@@H](C)NC(=O)[C@@H](N)Cc2ccc(O)cc2)C(=O)NCC(N)=O)[C@@H](OC(C)=O)[C@H](OC(C)=O)[C@H]1OC(C)=O | 9.34 | 7.66 | 7.06 | –
2 | C[C@@H](NC(=O)[C@@H](N)Cc1ccc(O)cc1)C(=O)N[C@@H](Cc1ccccc1)C(=O)N[C@H](C(=O)N[C@@H](Cc1ccc(O)cc1)C(=O)N1CCC[C@H]1C(=O)N[C@@H](CO)C(N)=O)[C@@H](C)O[C@H]1O[C@H](CO)[C@@H](O)[C@H](O)[C@H]1O | 5.77 | 5.47 | 5.75 | –
3 | CC(=O)OC[C@@H]1O[C@H](O[C@@H](C)[C@H](NC(=O)[C@@H](NC(=O)[C@@H](NC(=O)[C@H](CC(=O)O)NC(=O)[C@H](Cc2ccccc2)NC(=O)[C@@H](C)NC(=O)[C@@H](N)Cc2ccc(O)cc2)C(C)C)C(C)C)C(=O)NCC(N)=O)[C@@H](OC(C)=O)[C@H](OC(C)=O)[C@H]1OC(C)=O | 6.20 | – | 8.89 | 6.05
4 | CC(C)[C@H](NC(=O)[C@H](CC(=O)O)NC(=O)[C@H](Cc1ccccc1)NC(=O)[C@@H](C)NC(=O)[C@@H](N)Cc1ccc(O)cc1)C(=O)N[C@H](C(=O)N[C@H](C(=O)NCC(N)=O)[C@@H](C)O[C@H]1O[C@H](CO)[C@@H](O)[C@H](O)[C@H]1O)C(C)C | 6.24 | – | 8.81 | 6.00
5 | CC(=O)OC[C@H]1O[C@H](O[C@H](C)[C@H](NC(=O)[C@H](Cc2ccccc2)NC(=O)[C@@H](C)NC(=O)[C@@H](N)Cc2ccc(O)cc2)C(=O)N[C@H](C(=O)N[C@H](C(=O)NCC(N)=O)C(C)C)C(C)C)[C@H](OC(C)=O)[C@@H](OC(C)=O)[C@@H]1OC(C)=O | 5.82 | – | 5.68 | < 5.40
6 | C[C@H](O[C@H]1O[C@@H](CO)[C@H](O)[C@@H](O)[C@@H]1O)[C@H](NC(=O)[C@@H]1CCCN1C(=O)[C@H](Cc1ccc(O)cc1)NC(=O)CNC(=O)[C@H](Cc1ccccc1)NC(=O)[C@@H](C)NC(=O)[C@@H](N)Cc1ccc(O)cc1)C(=O)NCC(N)=O | 9.54 | 8.51 | 7.17 | –
7 | CC(C)[C@H](NC(=O)[C@H](CC(=O)O)NC(=O)[C@H](Cc1ccccc1)NC(=O)[C@@H](C)NC(=O)[C@@H](N)Cc1ccc(O)cc1)C(=O)N[C@H](C(=O)NCC(N)=O)C(C)C [DELTORPHIN C] | – | – | – | 6.29
8 | C[C@@H](NC(=O)[C@@H](N)Cc1ccc(O)cc1)C(=O)N[C@@H](Cc1ccccc1)C(=O)NCC(=O)N[C@@H](Cc1ccc(O)cc1)C(=O)N1CCC[C@H]1C(=O)N[C@@H](CO)C(N)=O [DERMORPHIN] | 9.55 | 8.68 | – | –
9 | CC(=O)OC[C@H]1O[C@H](O[C@H](C)[C@H](NC(=O)[C@H](Cc2ccccc2)NC(=O)[C@@H](C)NC(=O)[C@@H](N)Cc2ccc(O)cc2)C(=O)N[C@@H](Cc2ccc(O)cc2)C(=O)N2CCC[C@H]2C(=O)N[C@@H](CO)C(N)=O)[C@H](OC(C)=O)[C@H](OC(C)=O)[C@H]1OC(C)=O | 5.36 | < 5.40 | 4.65 | –
10 | CC(C)[C@H](NC(=O)[C@@H](NC(=O)[C@@H](NC(=O)[C@H](Cc1ccccc1)NC(=O)[C@@H](C)NC(=O)[C@@H](N)Cc1ccc(O)cc1)[C@@H](C)O[C@H]1O[C@H](CO)[C@@H](O)[C@@H](O)[C@H]1O)C(C)C)C(=O)NCC(N)=O | 5.70 | – | 5.02 | < 5.40
